Results from ChEMBL document CHEMBL1142300, “4-Aminopyrimidine tetrahydronaphthols: a series of novel vanilloid receptor-1 antagonists with improved solubility properties” (Bioorg Med Chem Lett, 2008).
pIC50: −log10 of the molar value. In brackets after ≈: the same amount, converted by molar mass.

Assays:
[1] = target: Transient receptor potential cation channel subfamily V member 1 (Rattus norvegicus, UniProt O35433); assay: Antagonist activity at rat TRPV1 expressed in CHO cells assessed as inhibition of capsaicin-induced calcium mobilization; assay type: functional, cell-based
Procedure, shortened: (§1)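 Inhibition of capsaicin-evoked 45Ca2+ uptake into CHO cells stably expressing human or rat TRPV1; IC50 taken as mean of at least three measurements ± SEM. Compounds were also run separately for agonist activity.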

[2] = target: Transient receptor potential cation channel subfamily V member 1 (Homo sapiens, UniProt Q8NER1); assay: Antagonist activity at human TRPV1 expressed in CHO cells assessed as inhibition of capsaicin-induced calcium mobilization; assay type: functional, cell-based; procedure, shortened: as §1
[3] = Bioavailability in rat at 5 mg/kg, po; assay type: ADME, organism-based; details: in vivo
[4] = AUC in rat at 5 mg/kg, po; assay type: ADME, organism-based; design: dose 5 mg/kg, route oral; details: plasma
[5] = Solubility in phosphate buffered saline at pH 7.4; assay type: physicochemical
Procedure, shortened: (§2)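 Thermodynamic solubility determined on a high-throughput automated platform in three aqueous media: 0.01 N HCl, phosphate-buffered saline pH 7.4, and simulated intestinal fluid pH 6.8.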

[6] = Clearance in iv dosed rat; assay type: ADME, organism-based; details: in vivo
[7] = (§3) Half life in iv dosed rat; assay type: ADME, organism-based; details: in vivo
[8] = Solubility in simulated intestinal fluid at pH 6.8; assay type: physicochemical; procedure, shortened: as §2
[9] = Solubility in aqueous 0.01 N HCL; assay type: physicochemical; procedure, shortened: as §2
Rattus norvegicus = assay: as §3; assay type: ADME, organism-based; details: in vivo
[10] = AUC in rat at 3 mg/kg, po; assay type: ADME, organism-based; design: dose 3 mg/kg, route oral; details: plasma
[11] = simulated intestinal fluid, read-out: Solubility
[12] = aqueous 0.01 N HCl, read-out: Solubility

Sequence of Transient receptor potential cation channel subfamily V member 1 (Rattus norvegicus, UniProt O35433) (O35433 whole entry): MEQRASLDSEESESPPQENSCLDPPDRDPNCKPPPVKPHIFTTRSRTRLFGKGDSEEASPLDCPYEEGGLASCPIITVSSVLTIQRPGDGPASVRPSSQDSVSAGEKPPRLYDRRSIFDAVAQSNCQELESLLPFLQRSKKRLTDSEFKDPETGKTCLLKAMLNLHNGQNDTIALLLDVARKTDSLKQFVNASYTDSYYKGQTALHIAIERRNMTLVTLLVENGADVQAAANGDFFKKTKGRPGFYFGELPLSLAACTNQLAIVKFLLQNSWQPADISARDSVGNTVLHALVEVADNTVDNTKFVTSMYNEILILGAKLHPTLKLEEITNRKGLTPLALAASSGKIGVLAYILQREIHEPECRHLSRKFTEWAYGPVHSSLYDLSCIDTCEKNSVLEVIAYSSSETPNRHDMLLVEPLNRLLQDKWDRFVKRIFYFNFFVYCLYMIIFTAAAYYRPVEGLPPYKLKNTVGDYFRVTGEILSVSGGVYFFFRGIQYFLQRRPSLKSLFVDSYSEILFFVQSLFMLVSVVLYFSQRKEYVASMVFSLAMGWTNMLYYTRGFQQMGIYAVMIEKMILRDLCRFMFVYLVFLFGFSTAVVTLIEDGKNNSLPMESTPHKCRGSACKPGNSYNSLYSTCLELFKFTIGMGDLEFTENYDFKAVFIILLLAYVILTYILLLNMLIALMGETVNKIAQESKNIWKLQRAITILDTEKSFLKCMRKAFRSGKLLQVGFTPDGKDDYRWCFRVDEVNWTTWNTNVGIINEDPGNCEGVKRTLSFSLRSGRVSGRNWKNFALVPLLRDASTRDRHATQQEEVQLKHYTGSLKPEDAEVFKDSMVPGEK
Sequence of Transient receptor potential cation channel subfamily V member 1 (Homo sapiens, UniProt Q8NER1) (Q8NER1 whole entry): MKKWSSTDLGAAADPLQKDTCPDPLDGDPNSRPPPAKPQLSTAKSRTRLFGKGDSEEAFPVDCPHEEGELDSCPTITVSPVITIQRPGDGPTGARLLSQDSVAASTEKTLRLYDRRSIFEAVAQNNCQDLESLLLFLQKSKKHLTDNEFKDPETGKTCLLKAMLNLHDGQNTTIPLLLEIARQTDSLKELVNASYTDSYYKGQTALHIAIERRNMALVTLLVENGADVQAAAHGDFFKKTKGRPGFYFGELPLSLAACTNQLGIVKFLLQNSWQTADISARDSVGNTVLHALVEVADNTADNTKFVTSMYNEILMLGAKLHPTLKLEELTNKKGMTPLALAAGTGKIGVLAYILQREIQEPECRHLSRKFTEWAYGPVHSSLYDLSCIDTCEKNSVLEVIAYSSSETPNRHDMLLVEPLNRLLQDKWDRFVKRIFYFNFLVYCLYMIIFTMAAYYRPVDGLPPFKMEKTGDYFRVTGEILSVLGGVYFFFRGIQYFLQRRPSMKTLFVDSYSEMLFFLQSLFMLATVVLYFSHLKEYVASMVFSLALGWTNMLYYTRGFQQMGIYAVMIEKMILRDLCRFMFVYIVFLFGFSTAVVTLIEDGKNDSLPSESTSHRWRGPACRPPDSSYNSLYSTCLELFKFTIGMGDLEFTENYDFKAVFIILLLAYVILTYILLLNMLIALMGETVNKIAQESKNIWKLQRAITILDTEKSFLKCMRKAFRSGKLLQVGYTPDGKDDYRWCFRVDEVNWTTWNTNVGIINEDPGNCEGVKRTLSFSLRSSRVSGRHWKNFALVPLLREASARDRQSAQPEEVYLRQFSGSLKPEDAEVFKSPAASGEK

SMILES | pIC50 [1] | pIC50 [2] | Solubility ([5]; buffer) | Solubility ([9]; buffer) | other results
CSc1cccc(NC(=O)Nc2cccc3ccc(O)cc23)c1 | 7.46 | 7.89 |  |  | 
OC1CCc2c(Cl)ccc(Nc3cc(-c4ccc(C(F)(F)F)cc4)ncn3)c2C1 (centres undefined) |  |  |  |  | bioavailability [3]: 34%; AUC [4]: 3400 ng·h/mL
OC1CCc2c(Br)ccc(Nc3cc(-c4ccc(C(F)(F)F)cc4)ncn3)c2C1 (centres undefined) | 8.02 | 8.68 |  |  | Solubility ([5]; phosphate buffered saline, read-out: Solubility): 7.7 µg/mL (≈ 16.6 µM); clearance [6]: 6.5 mL/min/kg; half-life [7]: 5.5 h; bioavailability [3]: 60%; Solubility [8, 11]: 73 µg/mL (≈ 157 µM); Solubility [9, 12]: 7.2 µg/mL (≈ 15.5 µM); AUC [4]: 7600 ng·h/mL
OC1CCc2cccc(Nc3cc(-c4ccc(C(F)(F)F)cc4)ncn3)c2C1 (single isomer, unassigned; (+)) | 8.24 | 9.24 | 5.6 µg/mL (≈ 14.5 µM) | 180 µg/mL (≈ 467 µM) | t1/2 (Rattus norvegicus): 1.2 h; Solubility ([8]; simulated gi fluid): 60 µg/mL (≈ 156 µM)
OC1CCc2cccc(Nc3cc(-c4ccc(C(F)(F)F)cc4)ncn3)c2C1 (single isomer, unassigned; (-)) | 8.26 | 9.21 | 9.1 µg/mL (≈ 23.6 µM) |  | clearance [6]: 96.7 mL/min/kg; half-life [7]: 0.9 h; Solubility [8, 11]: 85 µg/mL (≈ 221 µM); Solubility [9, 12]: 160 µg/mL (≈ 415 µM)

Continued, in another order:

pIC50 [1] | pIC50 [2] | Solubility ([5]; buffer) | Solubility ([9]; buffer) | SMILES | other results
8.51 | 9.19 | 23 µg/mL (≈ 59.7 µM) | 190 µg/mL (≈ 493 µM) | OC1CCc2cccc(Nc3cc(-c4ccc(C(F)(F)F)cc4)ncn3)c2C1 (stereo in doubt; 4) | 
 |  | < 0.1 µg/mL | < 0.1 µg/mL | CC(=O)Nc1nc2c(Oc3cc(-c4ccc(C(F)(F)F)cc4)ncn3)cccc2s1 [AMG-517] | AUC [10]: 5300 ng·h/mL; Solubility ([8]; simulated gi fluid): 0.66 µg/mL (≈ 1.53 µM)
